According to ChEMBL document CHEMBL1129316, “Inhibitors of human immunodeficiency virus type 1 protease containing 2-aminobenzyl-substituted 4-amino-3-hydroxy-5-phenylpentanoic acid: synthesis, activity, and oral bioavailability” (J Med Chem, 1996):
pIC50, pKi: −log10 of the molar value. In brackets after ≈: the same amount, converted by molar mass.

Columns and labels:
[1] = Oral Bioavailability was measured as area-under-curve(AUC) value at dose 125 mg/kg; assay type: ADME, organism-based; conditions: in vivo
In short: (§1)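 Female Balb/c mice, fasted 24 h before and during the study, water ad libitum. Dosed by oral gavage at 125 mg/kg in a liquid formulation. Heparinized whole blood sampled at various times, methanol-extracted, cleaned on sulfobenzyl SPE, then RP-C18 HPLC with UV at 200 nm against an internal standard. Cmax taken as observed; AUC calculated. Detection limit 0.1 µM.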

[2] = biological target: Human immunodeficiency virus type 1 protease (Human immunodeficiency virus 1, UniProt Q72874); assay: Binding affinity against HIV-1 protease
In short: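 Recombinant HIV-1 PR expressed in E. coli JM105 and purified to homogeneity. Enzyme incubated at 37 °C in 0.1 M MES, 0.37 M NaCl, 4 mM EDTA, pH 6.25, with 280 µM chromogenic nonapeptide substrate (pNph). Initial rates taken from the absorbance decrease at 298 nm. IC50 fitted, then Ki = (IC50 − Et/2)/(1 + S/Km). Mean of two determinations; DMSO ≤5%.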

[3] = test system: Human immunodeficiency virus 1; assay: Antiviral activity against HIV-1, IIIB, in MT-4 Cells; assay type: functional, organism-based; conditions: Human immunodeficiency virus 1, MT4
In short: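 HIV-1 strain IIIB-induced cytopathic effect in HTLV-I-transformed MT4 cells. Virus adsorbed to cells at 1 × 10⁶ cells/mL, 37 °C, 1 h. Compounds added postadsorption, final 1 × 10⁵ cells/mL. Inoculum set to kill 90% of cells in 5 days. Mock-infected and compound-only controls run. DMSO ≤0.3%, medium with 10% FBS. Viability read by MTT after 5 days. Mean of repeat determinations.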

[4] = Oral Bioavailability was measured as Maximal observed concentration (Cmax) value at dose 125 mg/kg; assay type: ADME, organism-based; parameters: dose 125 mg/kg, route oral; conditions: in vivo; in short: as §1
[5] = Solubility (phosphate-buffered saline, pH =7.4); assay type: physicochemical; conditions: read-out: S
In short: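 About 1 mg of lyophilized amorphous inhibitor in 1 mL PBS (pH 7.4), vortexed 1 min and sonicated 30 min at 37 °C. Filtered, then centrifuged at 100 000 rpm for 30 min. Supernatant run on RP-C18 HPLC (10 mM NH4OAc/CH3CN 50/50, UV 210 nm) and quantified by external standard. Minimum detectable 0.1 µg/mL.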

With `COc1ccc(CN[C@@H](C(=O)N[C@H]2c3ccccc3C[C@H]2O)[C@H](O)[C@H](Cc2ccccc2)NC(=O)[C@@H](NC(=O)OCc2ccccc2)C(C)(C)C)cc1` the AUC [1] was 82.5 µM·h, the pKi [2] was 8.02 and the pIC50 [3] was 6.60. The Cmax [4] was 16500 nM and the solubility [5] was under 1 µM.
With `COc1ccc(CN[C@@H](C(=O)NC2c3ccccc3C[C@H]2O)[C@H](O)[C@H](Cc2ccccc2)NC(=O)[C@@H](NC(=O)CCc2ccccc2O)C(C)(C)C)cc1` (some centres not stated) the AUC [1] was 11.8 µM·h, the pKi [2] was 7.89 and the pIC50 [3] was 6.80. The Cmax [4] was 1800 nM.
Compound `COc1ccc(CN[C@@H](C(=O)NC2c3ccccc3C[C@H]2O)[C@H](O)[C@H](Cc2ccccc2)NC(=O)[C@@H](NC(=O)CCc2ccc(OC)c(O)c2)C(C)(C)C)cc1` (some centres not stated) has an AUC [1] of 0.2 µM·h, a pKi [2] of 8.11 and a pIC50 [3] of 7.06. For the same compound, the Cmax [4] was 250 nM.
Work on `CCC(C)C(NC(=O)OCc1ccccc1)C(=O)N[C@@H](Cc1ccccc1)[C@@H](O)[C@@H](NCc1ccc(OC)cc1)C(=O)N[C@@H]1c2ccccc2CC1O` (some centres not stated) yielded a pKi [2] of 8.09 and a pIC50 [3] of 5.96.
`COc1ccc(CN[C@@H](C(=O)NC2c3ccccc3C[C@H]2O)[C@H](O)[C@H](Cc2ccccc2)NC(=O)[C@@H](NC(=O)/C=C/c2ccc(OC)cc2O)C(C)(C)C)cc1` (some centres not stated) gave a pKi [2] of 7.74 and a pIC50 [3] of 6.62.
`COc1ccc(CN[C@@H](C(=O)N[C@H]2c3ccccc3C[C@H]2O)[C@H](O)[C@H](Cc2ccccc2)NC(=O)[C@@H](NC(=O)Nc2cccc(OC)c2OC)C(C)(C)C)cc1` showed a pKi [2] of 7.89 and a pIC50 [3] of 6.27.
`CC(=O)NCc1ccc(CN[C@@H](C(=O)N[C@H]2c3ccccc3C[C@H]2O)[C@H](O)[C@H](Cc2ccccc2)NC(=O)OC(C)(C)C)cc1` showed a pKi [2] of 7.15 and a pIC50 [3] of 5.59.
`COc1ccc(CN[C@@H](C(=O)N[C@@H]2c3ccccc3C[C@H]2O)[C@H](O)[C@H](Cc2ccccc2)NC(=O)C(CC(N)=O)NC(=O)OCc2ccccc2)cc1` (some centres not stated) gave a pKi [2] of 7.82 and a pIC50 [3] of 5.85.
Compound `CC(C)(C)[C@H](NC(=O)OCc1ccccc1)C(=O)N[C@@H](Cc1ccccc1)[C@@H](O)[C@@H](NCc1ccc(OCCO)cc1)C(=O)N[C@H]1c2ccccc2C[C@H]1O` has an AUC [1] of 5.9 µM·h, a pIC50 [3] of 6.81 and a Cmax [4] of 2600 nM. It also gave a solubility [5] of 16.5 µM (≈ 12.4 µg/mL).
`COc1ccc(CN[C@@H](C(=O)NC(C(=O)NCc2nc3ccccc3[nH]2)c2ccccc2)[C@H](O)[C@H](Cc2ccccc2)NC(=O)OC(C)(C)C)cc1` (some centres not stated) gave a pKi [2] of 7.96 and a pIC50 [3] of 6.42.
With `COc1ccc(CN[C@@H](C(=O)NC2c3ccccc3C[C@H]2O)[C@H](O)[C@H](Cc2ccccc2)NC(=O)[C@@H](NC(=O)CSc2nnn(C)n2)C(C)(C)C)cc1` (some centres not stated) the AUC [1] was 7.4 µM·h, the pKi [2] was 7.92 and the pIC50 [3] was 6.74. It also gave a Cmax [4] of 2800 nM and a solubility [5] of 78 µM (≈ 58.1 µg/mL).
`CC(C)(C)OC(=O)N[C@@H](Cc1ccccc1)[C@@H](O)[C@@H](NCc1ccc(CNC(=O)CCc2nc3ccccc3[nH]2)cc1)C(=O)N[C@H]1c2ccccc2C[C@H]1O` gave a pKi [2] of 7.39 and a pIC50 [3] of 5.36.
Compound `CC(C)(C)OC(=O)N[C@@H](Cc1ccccc1)[C@@H](O)[C@@H](NCc1ccc(OCCO)cc1)C(=O)N[C@@H]1c2ccccc2C[C@H]1O` has a pKi [2] of 7.10 and a pIC50 [3] of 5.40.
With `COc1ccc(CN[C@@H](C(=O)N[C@H](C(=O)NCc2nc3ccccc3[nH]2)C(C)C)[C@H](O)[C@H](Cc2ccccc2)NC(=O)[C@@H](NC(=O)OCc2ccccc2)C(C)(C)C)cc1` the AUC [1] was 0.6 µM·h, the pKi [2] was 8.47 and the pIC50 [3] was 7.60. It also gave a Cmax [4] of 200 nM and a solubility [5] of under 1 µM.
With `COc1ccc(CN[C@@H](C(=O)NC2c3ccccc3C[C@H]2O)[C@H](O)[C@H](Cc2ccccc2)NC(=O)[C@@H](NC(=O)CSc2nnc(C)s2)C(C)(C)C)cc1` (some centres not stated) the AUC [1] was 60.3 µM·h, the pKi [2] was 8.10 and the pIC50 [3] was 6.75. It also gave a Cmax [4] of 20000 nM and a solubility [5] of 39 µM (≈ 29.7 µg/mL).
Work on `CCOc1ccc(CN[C@@H](C(=O)N[C@H]2c3ccccc3C[C@H]2O)[C@H](O)[C@H](Cc2ccccc2)NC(=O)[C@@H](NC(=O)OCc2ccccc2)C(C)(C)C)cc1` yielded an AUC [1] of 23.9 µM·h, a pIC50 [3] of 6.59 and a Cmax [4] of 4300 nM. It also gave a solubility [5] of under 1 µM.
